Laboratory results published in ChEMBL document CHEMBL4428118, “Optimization of pyrimidinol antioxidants as mitochondrial protective agents: ATP production and metabolic stability” (Bioorg Med Chem, 2016).
Calls of active or inactive are those of the source. No cut-off for these calls is given here.

Key:
[1] = tested on: GM15850; test: Antioxidant activity in FRDA patient derived lymphocyte GM15850 assessed as inhibition of DEM-induced lipid peroxidation at 0.1 to 1 uM pre-incubated for 16 hrs followed by DEM addition for 120 mins by C11-BODIPY581/591 probe based flow cytometry relative to control; format: functional, cell-based; settings: Homo sapiens
Method in brief: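 Cells seeded at 5 × 10^5 cells/mL in RPMI-1640 with 15% fetal calf serum and 2 mM glutamine. Compounds added 16 h at 37 °C, 5% CO2. Then 1 μM C11-BODIPY581/591 in phenol red-free medium, 30 min in the dark. 5 mM DEM for 120 min, PBS wash, FL1-H read (488 nm excitation). 10,000 events. Green median fluorescence reported as % of DEM-treated control, n = 3.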

[2] = tested on: GM15850; test: Antioxidant activity in FRDA patient derived lymphocyte GM15850 assessed as suppression of DEM-induced intracellular ROS levels at 100 nM pre-incubated for 16 hrs followed by DEM addition for 80 mins by DCFH-DA probe based flow cytometry; format: functional, cell-based; settings: Homo sapiens
Method in brief: (§1)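 Cells (5 × 10^5) pretreated with compound 16 h at 37 °C, then 5 mM DEM for 80 min. Washed, then 10 μM DCFH-DA in PBS with 20 mM glucose for 25 min at 37 °C in the dark. DCF read on FL1-H, 10,000 events. Median fluorescence given as % of DEM-treated control. Duplicates, three independent runs.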

[3] = tested on: GM15850; test: Inhibition of DEM-induced collapse of mitochondrial membrane potential in FRDA patient derived lymphocyte GM15850 assessed as intact mitochondrial membrane potential at 100 nM pre-incubated for 16 hrs followed by DEM addition for 120 mins by TMRM dye based flow cytometry (reference value: 91.3 %); format: functional, Homo sapiens; set-up: scale not given: the % may be the effect or the level left
Method in brief: (§2)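 Cells (5 × 10^5) pretreated with or without compound for 16 h, then 5 mM DEM for 120 min. Stained with 250 nM TMRM in PBS with 20 mM glucose, 15 min at 37 °C in the dark. FL2-H read, 10,000 events, % cells with high TMRM uptake (intact potential). FCCP as uncoupler control. Means ± SEM of independent experiments run in duplicate.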

[4] = tested on: GM15850; test: Inhibition of DEM-induced collapse of mitochondrial membrane potential in FRDA patient derived lymphocyte GM15850 assessed as intact mitochondrial membrane potential at 1000 nM pre-incubated for 16 hrs followed by DEM addition for 120 mins by TMRM dye based flow cytometry (reference value: 91.3 %); format: functional, Homo sapiens; set-up: scale not given: the % may be the effect or the level left; method in brief: as §2
[5] = tested on: GM15850; test: Inhibition of DEM-induced collapse of mitochondrial membrane potential in FRDA patient derived lymphocyte GM15850 assessed as intact mitochondrial membrane potential at 2500 nM pre-incubated for 16 hrs followed by DEM addition for 120 mins by TMRM dye based flow cytometry (reference value: 91.3 %); format: functional, Homo sapiens; set-up: scale not given: the % may be the effect or the level left; method in brief: as §2
[6] = tested on: GM15850; test: Inhibition of DEM-induced collapse of mitochondrial membrane potential in FRDA patient derived lymphocyte GM15850 assessed as intact mitochondrial membrane potential pre-incubated for 16 hrs followed by DEM addition for 120 mins by TMRM dye based flow cytometry; format: functional, cell-based; settings: Homo sapiens; method in brief: as §2
[7] = tested on: GM15850; test: Effect on mitochondrial membrane potential in FRDA patient derived lymphocyte GM15850 incubated for 16 hrs by TMRM dye based flow cytometry; format: cell-based; settings: human, gm15850, 16 h
[8] = tested on: GM15850; test: Increase in total intracellular ATP levels in FRDA patient derived lymphocyte GM15850 grown in galactose medium at 1 uM after 48 hrs by luciferin-luciferase reaction based bioluminescence assay relative to control; format: functional, Homo sapiens
Method in brief: (§3)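 Cells at 2 × 10^5 cells/mL in glucose-free RPMI with 25 mM galactose, 10% dialyzed FBS and 2 mM glutamine. Compound exposure 48 h at 37 °C, 5% CO2. Total ATP read by luciferin-luciferase bioluminescence. Expressed as % of untreated control, mean of at least three independent runs; Student's t-test, p ≤ 0.05 versus vehicle.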

[9] = tested on: GM15850; test: Increase in total intracellular ATP levels in FRDA patient derived lymphocyte GM15850 grown in galactose medium at 5 uM after 48 hrs by luciferin-luciferase reaction based bioluminescence assay relative to control; format: functional, Homo sapiens; method in brief: as §3
[10] = tested on: GM15850; test: Increase in total intracellular ATP levels in FRDA patient derived lymphocyte GM15850 grown in galactose medium at 20 uM after 48 hrs by luciferin-luciferase reaction based bioluminescence assay relative to control; format: functional, Homo sapiens; method in brief: as §3
[11] = tested on: GM15850; test: Cytoprotective activity against DEM induced oxidative stress in FRDA patient derived lymphocyte GM15850 assessed as cell viability at 0.5 uM pre-incubated for 16 hrs followed by DEM addition for 6 hrs by calcein AM/EthD-1 staining based flow cytometry; format: functional; settings: Homo sapiens
Method in brief: (§4)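 Seeding 5 × 10^5 cells/mL, compound for 16 h at 37 °C, then 5 mM DEM for 6 h. Cells washed, resuspended in PBS with 25 mM galactose. Stained with 0.1 μM calcein AM and 0.1 μM EthD-1, 15 min at 37 °C in the dark. FL1-H/FL2-H read, 10,000 events. Viability relative to DMSO vehicle control.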

[12] = tested on: GM15850; test: Cytoprotective activity against DEM induced oxidative stress in FRDA patient derived lymphocyte GM15850 assessed as cell viability at 0.1 uM pre-incubated for 16 hrs followed by DEM addition for 6 hrs by calcein AM/EthD-1 staining based flow cytometry; format: functional; settings: Homo sapiens; method in brief: as §4
[13] = Stability in bovine liver microsomes assessed as drug recovery at 25 uM after 30 mins in presence of beta-NADPH by HPLC analysis; format: ADME, Bos taurus, Microsome; settings: cattle, read-out: Drug recovery
Method in brief: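 Freshly prepared bovine liver microsomes at 1 mg/mL protein in 50 mM phosphate buffer pH 7.4 with 5 mM MgCl2. Compound at 25 μM final, reaction started with 1 mM β-NADPH, 30 min at 37 °C, stopped with propanol. Control was deactivated microsomes without NADPH. Reversed-phase HPLC with fluorene internal standard. Reported as % remaining versus control, quadruplicate.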

[14] = tested on: GM15850; test: Increase in total intracellular ATP levels in FRDA patient derived lymphocyte GM15850 grown in galactose medium after 48 hrs by luciferin-luciferase reaction based bioluminescence assay; format: functional, cell-based; settings: Homo sapiens; method in brief: as §3
[15] = tested on: GM15850; test: Antioxidant activity in FRDA patient derived lymphocyte GM15850 assessed as suppression of DEM-induced intracellular ROS levels at 2.5 uM pre-incubated for 16 hrs followed by DEM addition for 80 mins by DCFH-DA probe based flow cytometry; format: functional, cell-based; settings: Homo sapiens; method in brief: as §1
[16] = tested on: GM15850; test: Antioxidant activity in FRDA patient derived lymphocyte GM15850 assessed as suppression of DEM-induced intracellular ROS levels pre-incubated for 16 hrs followed by DEM addition for 80 mins by DCFH-DA probe based flow cytometry; format: functional, cell-based; settings: Homo sapiens; method in brief: as §1

| SMILES | Activity [1] | Activity [2] | Activity [3] [%] | Activity [4] [%] | Activity [5] [%] | Activity [6] | Activity [7] | Activity [8] [%] | Activity [9] [%] | Activity [10] [%] | Activity [11] | Activity [12] | remaining at 0.5 h, 25 µM [13] [%] | Activity [14] | Activity [15] | Activity [16] |
| --- | --- | --- | --- | --- | --- | --- | --- | --- | --- | --- | --- | --- | --- | --- | --- | --- |
| CCCCCCCCCCCCCCCCc1nc(N2CCC2)nc(OCC)c1O | Active | Active | 88.9 | 87.6 | 88 | Dose-dependent effect | Non-Toxic | 100 | 108 | 96 | Active | inactive | 54 |  |  |  |
| CCCCCCCCCCCCCCCCc1nc(N2CCC2)nc(C)c1O | Active | Active | 91.1 | 86.5 | 83.3 | Dose-dependent effect | Non-Toxic | 109 | 98 | 60 | Active | inactive | 57 |  |  |  |
| CCCCCCCCCCCCCCCCc1nc(N2CCC2)nc(OC)c1O | Active | Active | 90.5 | 88.8 | 86.8 | Dose-dependent effect | Non-Toxic | 102 | 109 | 74 | Active | inactive | 58 |  |  |  |
| CCCCCCCCCCCCCCCOc1nc(N2CCC2)nc(C)c1O | Active | Active | 88.9 | 82.7 | 77.2 | Dose-dependent effect | Non-Toxic | 96 | 68 | 11 | Active | inactive | 62 | Dose-dependent effect |  |  |
| CCCCCCCCCCCCCCCCc1nc(N2CCC2)nc(OC2CCC2)c1O | inactive | inactive | 55 | 66.6 | 83.4 | Dose-dependent effect | Non-Toxic | 98 | 112 | 103 | inactive | inactive | 65 |  | Active | Dose-dependent effect |
| CCCCCCCCCCCCCCCCc1nc(N2CCCCC2)nc(OC2CCC2)c1O | inactive | inactive | 7.8 | 32.4 | 62.3 | Dose-dependent effect | Non-Toxic | 99 | 106 | 100 | inactive | inactive | 72 |  | Active | Dose-dependent effect |
| CCCCCCCCCCCCCCCCc1nc(N(C)C)nc(OC)c1O | Active | Active | 92 | 88.3 | 85.8 | Dose-dependent effect | Non-Toxic | 115 | 107 | 88 |  | inactive | 46 |  |  |  |
| CCCCCCCCCCCCCCCCc1nc(N2CCC2)nc(OC(C)C)c1O | Active | Active | 91.5 | 90.4 | 87.5 | Dose-dependent effect | Non-Toxic | 106 | 109 | 95 | Active | inactive | 76 |  |  |  |
| CCCCCCCCCCCCCCCCc1nc(N2CCCC2)nc(OC2CCC2)c1O | inactive | inactive | 42.5 | 52.3 | 70.4 | Dose-dependent effect | Non-Toxic | 98 | 107 | 102 | inactive | inactive | 72 |  | Active | Dose-dependent effect |
